For series [1], the target named is T1, Estrogen receptor (Homo sapiens, UniProt P03372).
T1 sequence (P03372 whole entry): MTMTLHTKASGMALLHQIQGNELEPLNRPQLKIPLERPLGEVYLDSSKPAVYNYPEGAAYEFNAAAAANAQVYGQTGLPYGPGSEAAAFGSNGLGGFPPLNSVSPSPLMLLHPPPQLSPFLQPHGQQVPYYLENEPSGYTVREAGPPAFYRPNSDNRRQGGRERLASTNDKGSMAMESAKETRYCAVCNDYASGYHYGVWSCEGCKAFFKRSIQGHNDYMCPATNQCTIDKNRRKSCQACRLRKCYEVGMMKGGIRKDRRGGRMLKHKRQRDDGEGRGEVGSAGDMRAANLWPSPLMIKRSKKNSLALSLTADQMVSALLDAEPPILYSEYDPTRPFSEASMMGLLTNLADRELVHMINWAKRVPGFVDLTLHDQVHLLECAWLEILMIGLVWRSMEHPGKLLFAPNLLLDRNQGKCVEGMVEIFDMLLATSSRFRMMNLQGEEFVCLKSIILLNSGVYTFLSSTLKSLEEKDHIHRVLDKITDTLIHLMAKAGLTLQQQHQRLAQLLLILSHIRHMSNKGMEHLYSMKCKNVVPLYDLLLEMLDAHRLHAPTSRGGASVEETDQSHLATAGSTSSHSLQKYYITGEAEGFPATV
The experiment in a line: Binding affinity to recombinant human GST-tagged ERalpha LBD expressed in baculovirus-infected insect cells by lantha screen assay.

The target of series [2] is T1, Estrogen receptor. The experiment in a line: Induction of ERalpha degradation in human MCF7 cells after 18 to 24 hrs by in multiplexed cell assay. It counts as cell-based. In outline: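 MCF-7 cells were kept at 37 °C, 5% CO₂ in phenol red-free RPMI1640 with 5% charcoal-stripped FCS and 2 mmol/L glutamine. Compounds came from 10 mmol/L DMSO stocks.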
The nature of series [3]: Lipophilicity, log D of the compound at pH 7.4 by shake flask method. It counts as physicochemical. Conditions: buffer. In outline: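 Shake-flask measurement of logD at pH 7.4.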
Series [4] in a line: Fraction unbound in Alderley Park Han Wistar rat plasma by equilibrium dialysis. In kind it is ADME, cell-free. In outline: (§1)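 Equilibrium dialysis from DMSO stock in 10% plasma, either Alderley Park Han Wistar rat plasma or human plasma.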
A short description of series [5]: Fraction unbound in 10% human plasma by equilibrium dialysis. In kind it is ADME, cell-free. The conditions noted are these: 10% plasma. In short, it runs like this: as §1
In general terms: Equilibrium dialysis compares concentrations on both sides of a semipermeable membrane.

Series [6] is described as follows: Intrinsic clearance in rat hepatocytes assessed per million cells. In kind it is ADME, cell-based, Hepatocyte. Conditions: read-out: CLH. In short, it runs like this: (§2)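 Rate of metabolism (µl/min/10⁶ cells) measured from DMSO stock in isolated hepatocytes diluted to 1x10⁶ cells/mL.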
A short description of series [7]: Intrinsic clearance in human hepatocytes assessed per million cells. In kind it is ADME, cell-based, Hepatocyte. Conditions: read-out: CLH. In outline: as §2
Series [8] can be described thus: Glutathione reactivity in human liver microsomes assessed as GSH trapping ratio of compound to clozapine. It counts as ADME, Microsome. In short, it runs like this:
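Glutathione trapping in human liver microsomes, expressed as a ratio to clozapine.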
Background: Liver microsomes are a subcellular fraction often used to study metabolism.

A value given as a limit tells only on which side of the number the result lay.

Here are results for 15 molecules from ChEMBL document CHEMBL4368914, “Tricyclic Indazoles-A Novel Class of Selective Estrogen Receptor Degrader Antagonists” (J Med Chem, 2019).

With `COc1cc(/C=C/C(=O)O)ccc1[C@@H]1c2ccc3[nH]ncc3c2C[C@@H](C)N1CC(C)(C)F`, the IC50 (commonly the midpoint of a concentration-inhibition curve) is 1.58 nM on Estrogen receptor [1] and 0.631 nM against Estrogen receptor [2]. Further, the logD (in general, lipophilicity at a set pH, counting ionised and neutral species) in series [3] came to 2.2. Also, the fraction unbound – broadly, the share of the substance not bound to proteins or other matrix – worked out at 0.046 in series [4] and 0.0098 in series [5]. Besides, the hepatocyte CLint stood at 17 µL/min/1e6 cells in series [6] and 6 µL/min/1e6 cells in series [7]. For the same molecule, in series [8], the Ratio is listed as less than 0.04.

As for `C[C@@H]1Cc2c(ccc3[nH]ncc23)[C@@H](c2ccc(/C=C/C(=O)O)cc2)N1CC(C)(C)F`, the half-maximal inhibitory concentration (IC50) is 1.58 nM at Estrogen receptor [1] and 0.316 nM at Estrogen receptor [2]. In addition, the logD in series [3] was determined as 2.9. Moreover, the fraction unbound worked out at 0.015 in series [4] and 0.0087 in series [5]. For the same molecule, the hepatocyte CLint in series [6] worked out at 8 µL/min/1e6 cells; in series [7], 78 µL/min/1e6 cells.

`CC(C)CN1[C@H](c2ccc(/C=C/C(=O)O)cc2)c2ccc3[nH]ncc3c2CC1(C)C`: the IC50 on Estrogen receptor [1] is 20 nM; against Estrogen receptor [2], 1.58 nM. The molecule also came in with a logD in series [3] of 2. Further, the results for the fraction unbound in series [4] and in series [5] were 0.066 and 0.036, respectively. In addition, the hepatocyte CLint amounted to 6 µL/min/1e6 cells in series [6] and 93 µL/min/1e6 cells in series [7]. In series [8], the Ratio was less than 0.04.

Consider `CC(C)CN1CCc2c(ccc3[nH]ncc23)[C@H]1c1ccc(/C=C/C(=O)O)cc1`, for which the values for the IC50 on Estrogen receptor [1] and on Estrogen receptor [2] were 25.1 nM and 6.31 nM, respectively. In series [3], this molecule had a pH-dependent lipophilicity (logD) of 1.9. For the same molecule, the values for the fraction unbound in series [4] and in series [5] were 0.036 and 0.07, respectively. The hepatocyte CLint was 10 µL/min/1e6 cells in series [6] and 51 µL/min/1e6 cells in series [7]. For the same molecule, in series [8], the Ratio is recorded as less than 0.04.

In the case of `CC(C)CN1CCc2c(ccc3[nH]ccc23)C1c1ccc(/C=C/C(=O)O)cc1` (stereo not drawn), the IC50 at Estrogen receptor [1] is 316 nM; against Estrogen receptor [2] it was 63.1 nM. In series [3], this molecule registered a logD of 1.7. Further, the fraction unbound in series [4] worked out at 0.068; in series [5] it was 0.033. In addition, the hepatocyte CLint came out at 20 µL/min/1e6 cells in series [6] and 8 µL/min/1e6 cells in series [7].

`CC(C)CN1CCc2cc(O)ccc2[C@H]1c1ccc(/C=C/C(=O)O)cc1` displayed an unbound share (fraction unbound) in series [4] of 0.037.

`CC(C)CN1[C@H](c2ccc(/C=C/C(=O)O)cc2)c2ccc3[nH]ncc3c2C[C@H]1C`: the IC50 was 10 nM at Estrogen receptor [1] and 0.631 nM against Estrogen receptor [2]. For the same molecule, the fraction unbound is 0.034 in series [4] and 0.022 in series [5]. Also, the results for the hepatocyte CLint in series [6] and in series [7] were 7 µL/min/1e6 cells and 30 µL/min/1e6 cells, respectively. For the same molecule, the Ratio in series [8] was less than 0.04.

`C[C@@H]1Cc2c(ccc3[nH]ncc23)[C@@](C)(c2c(F)cc(/C=C/C(=O)O)cc2F)N1CC(C)(F)F`: the concentration for half-maximal inhibition (IC50) was 0.316 nM at Estrogen receptor [1] and 0.794 nM against Estrogen receptor [2]. In addition, the logD in series [3] worked out at 3. The fraction unbound in series [4] was found to be 0.0076; in series [5], 0.0027. For the same molecule, the values for the hepatocyte CLint in series [6] and in series [7] were 20 µL/min/1e6 cells and 6 µL/min/1e6 cells, respectively.

Consider `COc1cc(/C=C/C(=O)O)c(F)cc1[C@@H]1c2ccc3[nH]ncc3c2C[C@@H](C)N1CC(C)(F)F`, for which the half-maximal inhibitory concentration (IC50) was 0.501 nM on Estrogen receptor [1] and 0.316 nM at Estrogen receptor [2]. Moreover, in series [3], the logD turned out to be 2.6. This molecule registered a fraction unbound in series [5] of 0.012. Besides, the hepatocyte CLint worked out at 22 µL/min/1e6 cells in series [6] and 5 µL/min/1e6 cells in series [7].

In the case of `COc1cc(/C=C/C(=O)O)ccc1[C@]1(C)c2ccc3[nH]ncc3c2C[C@@H](C)N1CC(C)(C)F`, the 50% inhibitory concentration (IC50) at Estrogen receptor [1] was 3.98 nM; at Estrogen receptor [2], 2.51 nM. In series [3], the logD was 1.9. The same molecule gave a fraction unbound in series [5] of 0.077. Further, the hepatocyte CLint in series [6] came to 10 µL/min/1e6 cells; in series [7] it was 4 µL/min/1e6 cells.

Regarding `CC(C)CN1CCc2cccc3[nH]cc(c23)C1c1ccc(/C=C/C(=O)O)cc1` (stereo not drawn), the IC50 on Estrogen receptor [1] is 39800 nM; at Estrogen receptor [2] it was more than 10000 nM. Also, the logD in series [3] was 1. This molecule also yielded a fraction unbound in series [5] of 0.11. Besides, the hepatocyte CLint in series [6] was determined as 10 µL/min/1e6 cells.

As to `COc1c([C@@H]2c3ccc4[nH]ncc4c3C[C@@H](C)N2CC(C)(F)F)ccc(/C=C/C(=O)O)c1F`, the values for the 50% inhibitory concentration (IC50) on Estrogen receptor [1] and on Estrogen receptor [2] were 1.26 nM and 6.31 nM, respectively. The same molecule registered a logD in series [3] of 2.6. Also, the free fraction (fraction unbound) in series [5] is 0.0082. The hepatocyte CLint in series [6] was 17 µL/min/1e6 cells; in series [7], 7 µL/min/1e6 cells.

Take `CC(C)CN1[C@H](c2c(F)cc(/C=C/C(=O)O)cc2F)c2ccc3[nH]ncc3c2C[C@H]1C`: the IC50 is 1.26 nM at Estrogen receptor [1] and 0.794 nM against Estrogen receptor [2]. The molecule also showed a logD in series [3] of 3. The fraction unbound in series [4] was found to be 0.0052; in series [5], 0.0048. In addition, the hepatocyte CLint in series [6] worked out at 19 µL/min/1e6 cells; in series [7] it was 22 µL/min/1e6 cells. For the same molecule, in series [8], the Ratio is given as less than 0.04.

In the case of `COc1cc(/C=C/C(=O)O)cc(F)c1[C@@H]1c2ccc3[nH]ncc3c2C[C@@H](C)N1CC(C)(F)F`, the figures for the IC50 on Estrogen receptor [1] and against Estrogen receptor [2] were 0.316 nM and 0.2 nM, respectively. For the same molecule, in series [3], the logD worked out at 2.8. The same molecule registered a fraction unbound in series [5] of 0.007. Also, the hepatocyte CLint in series [6] turned out to be 32 µL/min/1e6 cells; in series [7], 6 µL/min/1e6 cells.

For `C[C@@H]1Cc2c(ccc3[nH]ncc23)[C@@](C)(c2c(F)cc(/C=C/C(=O)O)cc2F)N1CC(C)(C)F`, the IC50 on Estrogen receptor [1] is 0.398 nM; against Estrogen receptor [2], 0.631 nM. In series [3], this molecule had a logD of 2.9. Further, the fraction unbound is 0.0023 in series [4] and 0.0033 in series [5]. Also, the hepatocyte CLint amounted to 12 µL/min/1e6 cells in series [6] and 10 µL/min/1e6 cells in series [7]. In addition, the Ratio in series [8] is less than 0.04.
